Starred links: 1 amine or outer side, 2 acyl side, 3 side chain; linkers in the order of their positions; H or OH if unused. Non-standard residues stand in square brackets, D forms with d. Residues, ends and D or L forms follow the SMILES beside them. X1 = O=C(C1CCC(N[*:1])CC1)[*:2]
What was measured:
[1] = Ratio of the inhibitory concentrations against CaMPKII and MLCK. IC50 (CaMPKII ) / IC50 (MLCK).
Outline: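 Ratio of IC50 values from the two radiometric assays, both with 0.2 mM [γ-32P]ATP and 20 μM peptide substrate. CaMPKII was activated with 30 μM CaM and 2 mM CaCl2 and run 8 min. Chicken gizzard MLCK was activated with 1 μM CaM and 5 μM CaCl2 and run 20 min. Both at 25 °C, IC50 from 15–85% activity regression.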

CaM kinase II = CaM kinase II (Homo sapiens, UniProt Q13557+Q13555+Q13554+Q9UQM7); assay: Inhibitory activity against CaMPKII (Calcium/calmodulin-dependent protein kinase type II); assay type: protein assay
[2] = biological target: Myosin light chain kinase, smooth muscle (Gallus gallus, UniProt P11799); assay: Inhibitory activity against MLCK (smooth muscle myosin light chain kinase)
Sequence of Myosin light chain kinase, smooth muscle (P11799 whole entry): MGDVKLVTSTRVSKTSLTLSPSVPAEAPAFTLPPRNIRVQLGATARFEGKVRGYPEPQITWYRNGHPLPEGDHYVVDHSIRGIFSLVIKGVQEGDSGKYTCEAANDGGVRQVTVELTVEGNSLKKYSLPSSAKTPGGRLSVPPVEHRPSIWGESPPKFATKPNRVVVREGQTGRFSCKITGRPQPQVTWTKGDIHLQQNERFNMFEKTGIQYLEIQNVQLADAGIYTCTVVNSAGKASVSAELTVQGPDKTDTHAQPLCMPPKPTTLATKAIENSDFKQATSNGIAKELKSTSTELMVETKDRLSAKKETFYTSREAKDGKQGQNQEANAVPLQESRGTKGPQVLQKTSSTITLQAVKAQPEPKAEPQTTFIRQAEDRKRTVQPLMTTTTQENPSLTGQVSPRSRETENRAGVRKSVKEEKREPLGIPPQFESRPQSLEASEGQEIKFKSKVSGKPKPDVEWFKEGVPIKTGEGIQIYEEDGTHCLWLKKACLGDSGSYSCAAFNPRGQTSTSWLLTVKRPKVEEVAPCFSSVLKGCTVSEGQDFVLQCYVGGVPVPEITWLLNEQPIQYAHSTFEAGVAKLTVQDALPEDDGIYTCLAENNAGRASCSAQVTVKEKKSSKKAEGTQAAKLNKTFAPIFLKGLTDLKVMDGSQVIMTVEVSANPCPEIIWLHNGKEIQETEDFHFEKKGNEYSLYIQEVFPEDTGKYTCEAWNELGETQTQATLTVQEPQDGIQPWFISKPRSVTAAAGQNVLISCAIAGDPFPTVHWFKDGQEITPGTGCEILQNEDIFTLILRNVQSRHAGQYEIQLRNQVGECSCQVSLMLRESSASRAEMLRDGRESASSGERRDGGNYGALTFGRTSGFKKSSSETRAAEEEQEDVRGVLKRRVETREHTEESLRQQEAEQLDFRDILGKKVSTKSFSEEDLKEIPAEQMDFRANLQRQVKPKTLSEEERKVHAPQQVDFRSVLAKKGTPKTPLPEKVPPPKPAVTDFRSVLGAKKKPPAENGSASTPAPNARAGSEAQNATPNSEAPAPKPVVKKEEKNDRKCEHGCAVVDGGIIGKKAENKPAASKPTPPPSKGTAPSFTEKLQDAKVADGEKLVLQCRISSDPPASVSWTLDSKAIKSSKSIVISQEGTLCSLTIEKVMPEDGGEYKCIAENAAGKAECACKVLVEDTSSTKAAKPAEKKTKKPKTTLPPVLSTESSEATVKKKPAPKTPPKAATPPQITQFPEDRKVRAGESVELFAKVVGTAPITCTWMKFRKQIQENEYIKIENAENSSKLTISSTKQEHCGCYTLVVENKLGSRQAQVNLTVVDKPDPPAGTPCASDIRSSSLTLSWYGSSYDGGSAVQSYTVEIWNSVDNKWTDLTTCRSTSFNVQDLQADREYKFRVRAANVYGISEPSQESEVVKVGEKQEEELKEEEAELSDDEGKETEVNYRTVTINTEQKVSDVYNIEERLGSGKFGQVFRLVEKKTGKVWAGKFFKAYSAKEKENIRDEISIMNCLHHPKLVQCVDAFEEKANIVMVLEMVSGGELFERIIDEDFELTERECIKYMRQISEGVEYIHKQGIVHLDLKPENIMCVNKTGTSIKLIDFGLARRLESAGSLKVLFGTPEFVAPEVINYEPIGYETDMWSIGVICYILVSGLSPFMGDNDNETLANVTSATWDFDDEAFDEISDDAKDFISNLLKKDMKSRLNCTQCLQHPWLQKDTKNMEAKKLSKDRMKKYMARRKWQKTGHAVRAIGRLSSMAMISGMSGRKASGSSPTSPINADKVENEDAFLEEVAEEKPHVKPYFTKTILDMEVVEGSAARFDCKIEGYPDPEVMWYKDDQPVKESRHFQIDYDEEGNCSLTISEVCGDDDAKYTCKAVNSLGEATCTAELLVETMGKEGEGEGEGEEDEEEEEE

| Compound | Ratio [1] | IC50 (CaM kinase II) [nM] | IC50 [2] [nM] |
| --- | --- | --- | --- |
| NCCCC[C@H](NC(=O)[C@H](CCCN=C(N)N)NC(=O)[C@H](CCCN=C(N)N)NC(=O)C1CCC(NC(=O)[C@H](CCCCN)NC(=O)C2CCC(NC(=O)[C@H](CCCCN)NC(=O)[C@H](CCCCN)NC(=O)[C@@H](N)CCCN=C(N)N)CC2)CC1)C(N)=O (stereo not given in full) (H-RKK[X1]K[X1]RRK-NH2) | > 10 | > 200000 | 20000 |
| H-RKKYKLRRK-NH2 | 413 | 132000 | 320 |
| H-RKKYKGRRK-NH2 [listing 1 of 2 here] | > 645 | > 200000 |  |
| H-RKKYKVRRK-NH2 [listing 1 of 2 here] | > 556 | > 200000 |  |
| NCCCC[C@H](NC(=O)[C@H](CCCN=C(N)N)NC(=O)[C@H](CCCN=C(N)N)NC(=O)[C@H](Cc1ccc(O)cc1)NC(=O)C1CCC(NC(=O)C2CCC(NC(=O)[C@H](CCCCN)NC(=O)[C@H](CCCCN)NC(=O)[C@@H](N)CCCN=C(N)N)CC2)CC1)C(N)=O (stereo not given in full) (H-RKK[X1][X1]YRRK-NH2) | > 67 | > 200000 |  |
| H-RKKYKERRK-NH2 | > 230 | > 200000 | 870 |
| C[C@@H](O)[C@H](NC(=O)[C@H](CCCCN)NC(=O)[C@H](Cc1ccc(O)cc1)NC(=O)[C@H](CCCCN)NC(=O)[C@H](CCCCN)NC(=O)[C@@H](N)CCCN=C(N)N)C(=O)N[C@@H](CCCN=C(N)N)C(=O)N[C@@H](CCCN=C(N)N)C(=O)N[C@@H](CCCCN)C(N)=O |  | > 200000 | 730 |
| H-RKKYKVRRK-NH2 [listing 2 of 2 here] |  |  | 360 |
| H-RKKYKSRRK-NH2 [listing 1 of 2 here] | > 1330 | > 200000 |  |
| H-RKKYKNRRK-NH2 [listing 2 of 2 here] | > 690 | > 200000 |  |
| H-RKKYKDRRK-NH2 | > 328 | > 200000 | 610 |
| N=C(N)NCCC[C@H](NC(=O)[C@H](CCCNC(=N)N)NC(=O)[C@H](Cc1ccc(O)cc1)NC(=O)C1CCC(NC(=O)C2CCC(NC(=O)[C@H](CCCCN)NC(=O)[C@H](CCCCN)NC(=O)[C@@H](N)CCCNC(=N)N)CC2)CC1)C(=O)N[C@@H](CCCCN)C(N)=O (stereo not given in full) (H-RKK[X1][X1]YRRK-NH2) |  |  | 2970 |
| NCCCC[C@H](NC(=O)[C@H](CCCN=C(N)N)NC(=O)[C@H](CCCN=C(N)N)NC(=O)[C@H](Cc1ccc(O)cc1)NC(=O)[C@H](CCCCN)NC(=O)C1CCC(NC(=O)[C@H](CCCCN)NC(=O)[C@H](CCCCN)NC(=O)[C@@H](N)CCCN=C(N)N)CC1)C(N)=O (stereo not given in full) (H-RKK[X1]KYRRK-NH2) | > 192 | > 200000 | 1040 |
| H-RKKYKGRRK-NH2 [listing 2 of 2 here] |  |  | 310 |
| CC[C@@H](C)[C@H](NC(=O)[C@H](CCCCN)NC(=O)[C@H](Cc1ccc(O)cc1)NC(=O)[C@H](CCCCN)NC(=O)[C@H](CCCCN)NC(=O)[C@@H](N)CCCN=C(N)N)C(=O)N[C@@H](CCCN=C(N)N)C(=O)N[C@@H](CCCN=C(N)N)C(=O)N[C@@H](CCCCN)C(N)=O | 359 |  |  |
| N=C(N)NCCC[C@H](NC(=O)C1CCC(NC(=O)C2CCC(NC(=O)C3CCC(NC(=O)[C@H](CCCCN)NC(=O)[C@H](CCCCN)NC(=O)[C@@H](N)CCCNC(=N)N)CC3)CC2)CC1)C(=O)N[C@@H](CCCNC(=N)N)C(=O)N[C@@H](CCCCN)C(N)=O (stereo not given in full) (H-RKK[X1][X1][X1]RRK-NH2) |  |  | 20000 |
| C[C@H](O)[C@H](NC(=O)[C@H](CCCCN)NC(=O)[C@H](Cc1ccc(O)cc1)NC(=O)[C@H](CCCCN)NC(=O)[C@H](CCCCN)NC(=O)[C@@H](N)CCCN=C(N)N)C(=O)N[C@@H](CCCN=C(N)N)C(=O)N[C@@H](CCCN=C(N)N)C(=O)N[C@@H](CCCCN)C(N)=O | > 274 |  |  |
| H-RKKYKARRK-NH2 | > 476 | > 200000 | 420 |
| H-RKKYKMRRK-NH2 [listing 2 of 2 here] | > 1250 | > 200000 |  |
| NCCCC[C@H](NC(=O)[C@H](CCCN=C(N)N)NC(=O)[C@H](CCCN=C(N)N)NC(=O)C1CCC(NC(=O)C2CCC(NC(=O)C3CCC(NC(=O)[C@H](CCCCN)NC(=O)[C@H](CCCCN)NC(=O)[C@@H](N)CCCN=C(N)N)CC3)CC2)CC1)C(N)=O (stereo not given in full) (H-RKK[X1][X1][X1]RRK-NH2) | > 10 | > 200000 |  |

Further compounds by falling IC50 [2], results first:

| Ratio [1] | IC50 (CaM kinase II) [nM] | IC50 [2] [nM] | Compound |
| --- | --- | --- | --- |
| > 667 | > 200000 | 300 | H-RKKYKQRRK-NH2 |
| 56 | 16200 | 290 | H-RKKYKHRRK-NH2 |
|  |  | 290 | H-RKKYKNRRK-NH2 [listing 1 of 2 here] |
| > 741 | > 200000 | 270 | NCCCC[C@H](NC(=O)[C@H](CCCN=C(N)N)NC(=O)[C@H](CCCN=C(N)N)NC(=O)C1CCC(NC(=O)[C@H](CCCCN)NC(=O)[C@H](Cc2ccc(O)cc2)NC(=O)[C@H](CCCCN)NC(=O)[C@H](CCCCN)NC(=O)[C@@H](N)CCCN=C(N)N)CC1)C(N)=O (stereo not given in full) (H-RKKYK[X1]RRK-NH2) |
| > 909 | > 200000 | 220 | H-RKKYKKRRK-NH2 |
| 134 | 26700 | 200 | H-RKKYKWRRK-NH2 |
|  |  | 160 | H-RKKYKMRRK-NH2 [listing 1 of 2 here] |
|  | 57400 | 160 | CC[C@H](C)[C@H](NC(=O)[C@H](CCCCN)NC(=O)[C@H](Cc1ccc(O)cc1)NC(=O)[C@H](CCCCN)NC(=O)[C@H](CCCCN)NC(=O)[C@@H](N)CCCNC(=N)N)C(=O)N[C@@H](CCCNC(=N)N)C(=O)N[C@@H](CCCNC(=N)N)C(=O)N[C@@H](CCCCN)C(N)=O |
| > 1330 | > 200000 | 150 | H-RKKYKFRRK-NH2 |
|  |  | 150 | H-RKKYKSRRK-NH2 [listing 2 of 2 here] |
| > 1670 | > 200000 | 120 | H-RKKYKPRRK-NH2 |
| > 1820 | > 200000 | 110 | NCCCC[C@H](NC(=O)[C@H](CCCN=C(N)N)NC(=O)[C@H](CCCN=C(N)N)NC(=O)C1CCC(NC(=O)C2CCC(NC(=O)[C@H](Cc3ccc(O)cc3)NC(=O)[C@H](CCCCN)NC(=O)[C@H](CCCCN)NC(=O)[C@@H](N)CCCN=C(N)N)CC2)CC1)C(N)=O (stereo not given in full) (H-RKKY[X1][X1]RRK-NH2) |
| > 4000 | > 200000 | 50 | H-RKKYKYRRK-NH2 |
| > 5000 | > 200000 | 40 | NCCCC[C@H](NC(=O)[C@H](CCCN=C(N)N)NC(=O)[C@H](CCCN=C(N)N)NC(=O)[C@H](Cc1ccc(O)cc1)NC(=O)C1CCC(NC(=O)[C@H](Cc2ccc(O)cc2)NC(=O)[C@H](CCCCN)NC(=O)[C@H](CCCCN)NC(=O)[C@@H](N)CCCN=C(N)N)CC1)C(N)=O (stereo not given in full) (H-RKKY[X1]YRRK-NH2) |

Reference: ChEMBL document CHEMBL1132602, “Identification of novel classes of protein kinase inhibitors using combinatorial peptide chemistry based on functional genomics knowledge” (J Med Chem, 1999)
